Measurements published in publication PMC11170706 (ACS Omega, 2024).

Tests used:
[1] = system: Bcl-2, caspases, COX-2, MMP-9, survivin, VEGF, Akt/mTOR and STAT-3 in SAS cells; test: Western blot analysis of proteins involved in OSCC; format: cell-based, human; details: 24 h, AA2 2.5, 5, 10 μM, AA3 10, 15, 20 μM
Summary of the method: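 SAS cells were seeded at 4 × 10^5 per well, attached 24 h, then treated 24 h with test compound (0–20 μM). Lysis buffer: 20 mM HEPES, 250 mM NaCl, 2 mM EDTA, 0.1% Triton X-100, 1 mM DTT, protease inhibitors. Protein was quantified by Bradford and equal amounts run on 12% SDS-PAGE, then transferred to nitrocellulose. Blocking was 5% milk, primary antibody overnight at 4 °C, HRP secondary 2 h, ECL detection. α-Tubulin served as loading control.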

SAS cells [2] = test: Wound-healing scratch assay; format: cell-based, human; details: 24 h
Summary of the method: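 SAS cells were seeded at 6 × 10^5 per well and grown to a monolayer. Cells were serum-starved in DMEM for 6 h to block proliferation, then scratched with a pipette tip and PBS-washed. Test compound was added and wounds were imaged at 0 and 24 h. Percentage wound area remaining is reported as mean ± SD, Student's t test, p < 0.05.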

SAS cells [3] = test: PI-RNase-based cell-cycle analysis; set-up: species or system human; details: 24 h, AA2 1-10 μM, AA3 5-20 μM, PI-RNase flow cytometry
Summary of the method: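 SAS cells were seeded at 2 × 10^5 per well, grown 24 h, then treated 24 h with test compound. Cells were trypsinized, PBS-washed and fixed overnight in 75% ethanol at −20 °C. They were stained with PI-RNase for 20 min in the dark and analysed by flow cytometry for the percentage of cells in each cycle phase.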

OSCC cell line SAS = test: MTT cell proliferation assay, SAS cells; format: cell-based, human; details: for IC50: Homo sapiens, 72 h, read-out: IC50 value (μM) SAS; for Selectivity index (SI) IC50 (HaCaT)/IC50 (SAS): ratio of IC50 in HaCaT to IC50 in SAS
SAS cells [4] = test: Annexin V-based flow cytometric analysis of apoptosis; format: cell-based, human; details: 48 h
Summary of the method: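 SAS cells were seeded at 2 × 10^5 per well, grown 24 h, then exposed to test compound for 48 h. Medium-borne and trypsinized cells were collected and washed three times in PBS. They were labelled with annexin V for 20 min, then PI for 10 min, and analysed by flow cytometry. Apoptosis was computed from quadrants Q2+Q4.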

[5] = system: human normal cell line HaCaT; test: MTT cell proliferation assay, HaCaT cells; format: cell-based; details: 72 h, read-out: IC50 value (μM) HaCaT
Summary of the method: (§1)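 Human lines kept in DMEM with 10% FBS and 1% Pen-Strep at 37 °C, 5% CO2. 2 × 10^3 cells/well were seeded, grown 24 h, then exposed to test compound for 72 h (SAS and T.Tn: 0, 5, 10, 25, 50, 100 μM; HaCaT: 0, 10, 25, 50, 75, 100 μM). MTT (5 mg/mL stock) was added for 2 h, formazan dissolved in DMSO, and A570 read. Percentage proliferation was taken relative to untreated control. IC50 was read where the dose–response curve crosses 50%.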

[6] = system: esophageal cancer cell line T.Tn; test: MTT cell proliferation assay, T.Tn cells; format: cell-based; details: Homo sapiens, 72 h, read-out: IC50 value (μM) T.Tn
Summary of the method: as §1

SAS cells [7] = test: Colony formation; format: cell-based, human; details: for inhibition at 10 µM: read-out: inhibition/reduction of colony formation
Summary of the method: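 SAS cells were seeded at 2 × 10^3 per well and attached for 24 h. Test compound (1–20 μM range) was given for 24 h, then replaced with fresh medium for 10 days of growth. Colonies were washed in PBS, fixed in 70% ethanol for 4 h at −20 °C, stained with 0.01% crystal violet and counted. Plating efficiency = colonies/cells plated × 100. Survival fraction = PE treated/PE control.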

SAS cells [8] = test: PI-based flow cytometric analysis of cell death; set-up: species or system human; details: 48 h, PI staining
Summary of the method: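 After 24 h attachment, 2 × 10^5 SAS cells per well received test compound for 48 h. Floating cells from the medium were pooled with trypsinized cells and washed three times in PBS. The unfixed cells were resuspended in PBS with PI and analysed by flow cytometry, with percentage of dead cells recorded.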

SMILES: CC(C)=CCc1c(-c2cc(O)c(O)cc2O)oc2c3c(cc(O)c2c1=O)OC(C)(C)C=C3 [AA2, artonin E]
- effect on Akt/mTOR and STAT-3 signaling pathways [1]: inhibition of the Akt/mTOR and STAT-3 signaling pathways
- effect on Bcl-2 expression [1]: downregulation of Bcl-2
- effect on caspase-3 and caspase-9 [1]: activation of caspase-3 and caspase-9 in a dose-dependent manner
- wound area (initial gap) remaining (SAS cells [2]; 1 μM): approximately 25%
- wound area (initial gap) remaining (SAS cells [2]; 2.5 μM): 40%
- wound area (initial gap) remaining (SAS cells [2]; 5 μM): over 60%
- wound area (initial gap) remaining (SAS cells [2]; 10 μM): over 75%
- effect on cell-cycle progression (SAS cells [3]): arrest of these cells in the S-phase
- IC50 (OSCC cell line SAS): 6 µM
- Selectivity index (SI) IC50 (HaCaT)/IC50 (SAS) (OSCC cell line SAS): 12
- apoptosis (percentage of apoptotic cells) (SAS cells [4]; 2.5 μM): 8%
- apoptosis (percentage of apoptotic cells) (SAS cells [4]; 5 μM): 18%
- apoptosis (percentage of apoptotic cells) (SAS cells [4]; 10 μM): 22%
- IC50 [5]: 72 µM
- IC50 [6]: 8 µM
- inhibition at 5 µM (SAS cells [7]; Homo sapiens, read-out: inhibition of colony formation): > 90%
- inhibition at 10 µM (SAS cells [7]; Homo sapiens): > 90%
- reduction of colony formation (SAS cells [7]; SAS cells, 2.5 μM, 24 h treatment, 10 days culture): over 50%
- cell death (SAS cells [8]; 10 μM): more than 80%

SMILES: C=C(C)[C@H]1Cc2c(oc3c4c(cc(O)c3c2=O)OC(C)(C)C=C4)-c2c(O)cc(O)c(O)c21 [AA3, artobiloxanthone]
- effect on Akt/mTOR and STAT-3 signaling pathways [1]: inhibition of the Akt/mTOR and STAT-3 signaling pathways
- effect on Bcl-2 expression [1]: downregulation of Bcl-2
- effect on caspase-3 and caspase-9 [1]: activation of caspase-3 and caspase-9 in a dose-dependent manner
- wound area (initial gap) remaining (SAS cells [2]; 5 μM): over 45%
- wound area (initial gap) remaining (SAS cells [2]; 10 μM): over 60%
- wound area (initial gap) remaining (SAS cells [2]; 15 μM): over 65%
- wound area (initial gap) remaining (SAS cells [2]; 20 μM): 90%
- effect on cell-cycle progression (SAS cells [3]): arrest of these cells in the S-phase
- IC50 (OSCC cell line SAS): 11 µM
- Selectivity index (SI) IC50 (HaCaT)/IC50 (SAS) (OSCC cell line SAS): 6.4
- apoptosis (percentage of apoptotic cells) (SAS cells [4]; 5 μM): 8%
- apoptosis (percentage of apoptotic cells) (SAS cells [4]; 10 μM): 18%
- apoptosis (percentage of apoptotic cells) (SAS cells [4]; 15 μM): 26%
- apoptosis (percentage of apoptotic cells) (SAS cells [4]; 20 μM): 30%
- IC50 [5]: 70 µM
- IC50 [6]: 22 µM
- inhibition at 10 µM (SAS cells [7]; Homo sapiens): > 80%
- cell death (SAS cells [8]; 20 μM): approximately 8%

SMILES: O=c1[nH]cc(F)c(=O)[nH]1 [5-FU, 5-fluorouracil, reference compound]
- IC50 (OSCC cell line SAS): 3 µM
- Selectivity index (SI) IC50 (HaCaT)/IC50 (SAS) (OSCC cell line SAS): 1.3
- IC50 [5]: 4 µM
